SMILES strings stand for the structures. Calls of active or inactive are those of the source. The calls are words filed in the database; no cut-off is given here.

In assay [1] the test system is Danio rerio. The experiment in a line: Antiangiogenic activity in transgenic fli1a:EGFP-tagged zebrafish embryo assessed as reduction in intersegmental vessel sprouting at 0.1 uM administered from 24 hrs post fertilization and measured after 72 hrs by fluorescence microscopy relative to control. It counts as functional. Set-up: scale not given: the % may be the effect or the level left. A digest of the protocol: (§1)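 Embryos staged after natural spawning and kept in E3 medium at 28.5 °C. At 1 dpf, 10 embryos per well were placed in E3 containing compound at […] and incubated 72 h at 28.5 °C. Untreated and 1% DMSO vehicle controls were included. Larvae were anaesthetised with 0.01% tricaine and mounted in 1% low-melt agarose. ISVs were imaged in the green channel, and % defective ISVs was counted manually.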

Assay [2] deals with PC-3. The experiment in a line: Induction of apoptosis in human PC3 cells assessed as early apoptotic cells at 3 uM incubated for 48 hrs by annexin V FITC and propidium iodide staining based flow cytometry (reference value: 2.8 %). It counts as functional. A digest of the protocol: (§2)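 PC-3 cells at 1 × 10^6 per well were treated 48 h at […]. Cells were trypsinised, washed in PBS and resuspended in annexin binding buffer. Annexin V-FITC and PI were added for 15 min at room temperature. 10000 cells were analysed by flow cytometry and sorted into quadrants as live, early apoptotic, late apoptotic or necrotic.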
(In flow cytometry, cells or beads pass a laser one at a time.)

In assay [3] the test system is PC-3. Kind of assay: Induction of apoptosis in human PC3 cells assessed as early apoptotic cells at 5 uM incubated for 48 hrs by annexin V FITC and propidium iodide staining based flow cytometry (reference value: 2.8 %). It counts as functional. An outline of the steps:
as §2

The test system of assay [4] is PC-3. The experiment in a line: Cell cycle arrest in human PC3 cells assessed as accumulation in G0/G1 phase at 1 uM incubated for 48 hrs by propidium iodide based flow cytometry (reference value: 51.3 %). It counts as functional.
The subject of assay [5] is PC-3. The experiment in a line: Induction of apoptosis in human PC3 cells assessed as necrotic cells at 3 uM incubated for 48 hrs by annexin V FITC and propidium iodide staining based flow cytometry (reference value: 1 %). It counts as functional. A digest of the protocol: as §2
Assay [6] has as its system PC-3. Kind of assay: Cell cycle arrest in human PC3 cells assessed as accumulation in G0/G1 phase incubated for 48 hrs by propidium iodide based flow cytometry. It counts as functional.
The subject of assay [7] is PC-3. To be noted: Homo sapiens, 1 to 5 uM.
The test system of assay [8] is PC-3. Kind of assay: Induction of apoptosis in human PC3 cells assessed as necrotic cells at 5 uM incubated for 48 hrs by annexin V FITC and propidium iodide staining based flow cytometry (reference value: 1 %). It counts as functional. An outline of the steps: as §2
The next assay relates to A549. The experiment in a line: Cytotoxicity against human A549 cells assessed as reduction in cell viability incubated for 72 hrs by MTT assay. To be noted: A549, 72 h. Background: Formazan colour is commonly taken as a measure of viable cells.
Assay [9] concerns PC-3. The experiment in a line: Cell cycle arrest in human PC3 cells assessed as accumulation in G0/G1 phase at 3 uM incubated for 48 hrs by propidium iodide based flow cytometry (reference value: 51.3 %). It counts as functional.
The subject of assay [10] is PC-3. Kind of assay: Induction of apoptosis in human PC3 cells assessed as late apoptotic cells at 5 uM incubated for 48 hrs by annexin V FITC and propidium iodide staining based flow cytometry (reference value: 1.2 %). It counts as functional. A digest of the protocol:
as §2

For assay [11], the system named is PC-3. The experiment in a line: Cell cycle arrest in human PC3 cells assessed as reduction in G2/M phase population at 1 uM incubated for 48 hrs by propidium iodide staining based flow cytometry. It counts as functional.
The test system of assay [12] is PC-3. Particulars: Homo sapiens, 3 uM.
The test system of assay [13] is Danio rerio. The experiment in a line: Antiangiogenic activity in transgenic fli1a:EGFP-tagged zebrafish embryo assessed as reduction in intersegmental vessel sprouting at 0.5 uM administered from 24 hrs post fertilization and measured after 72 hrs by fluorescence microscopy relative to control. It counts as functional. Further details: scale not given: the % may be the effect or the level left. A digest of the protocol:
as §1

Assay [14] deals with PC-3. The experiment in a line: Induction of apoptosis in human PC3 cells incubated for 48 hrs by annexin V FITC and propidium iodide staining based flow cytometry. It counts as functional, cell-based. A digest of the protocol: as §2
The subject of assay [15] is PC-3. The experiment in a line: Induction of apoptosis in human PC3 cells assessed as viable cells at 5 uM incubated for 48 hrs by annexin V FITC and propidium iodide staining based flow cytometry (reference value: 95 %). Particulars: PC-3, 48 h, read-out: Activity. It counts as functional. A digest of the protocol: as §2
Assay [16] concerns PC-3. The experiment in a line: Induction of apoptosis in human PC3 cells assessed as late apoptotic cells at 1 uM incubated for 48 hrs by annexin V FITC and propidium iodide staining based flow cytometry (reference value: 1.2 %). It counts as functional. An outline of the steps:
as §2

The test system of assay [17] is PC-3. The experiment in a line: Inhibition of cell migration in human PC3 cells at 5 uM incubated for 48 hrs by phase contrast microscopy based scratch wound healing assay relative to control. Particulars: PC-3, 48 h. It counts as functional. A digest of the protocol: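 Confluent PC-3 monolayers were scratched with a pipette tip to leave lanes about 1 mm wide, and debris was washed off with PBS. Cells were given complete medium alone or medium containing […]. Wounds were imaged by phase contrast at time zero and after 48 h.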

In assay [18] the test system is PC-3. The experiment in a line: Induction of apoptosis in human PC3 cells at incubated for 48 hrs by […] staining based fluorescence microscopy. It counts as functional, cell-based. A digest of the protocol:
(§3)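 PC-3 cells on coverslips (1 × 10^6 per well) were incubated 48 h with […]. Cells were PBS-washed, 4% paraformaldehyde was added, and they were stained 20 min with […]. After three PBS washes, nuclei were examined by fluorescence microscopy for chromatin condensation and fragmentation.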

The subject of assay [19] is PC-3. The experiment in a line: Induction of apoptosis in human PC3 cells assessed as viable cells at 1 uM incubated for 48 hrs by annexin V FITC and propidium iodide staining based flow cytometry (reference value: 95 %). It counts as functional. Particulars: PC-3, 48 h, read-out: Activity. A digest of the protocol: as §2
Assay [20] has as its system PC-3. Kind of assay: Induction of apoptosis in human PC3 cells assessed as nuclei condensation incubated for 48 hrs by […] staining based fluorescence microscopy. It counts as functional, cell-based. An outline of the steps: as §3
Assay [21] deals with PC-3. Kind of assay: Induction of apoptosis in human PC3 cells assessed as early apoptotic cells at 1 uM incubated for 48 hrs by annexin V FITC and propidium iodide staining based flow cytometry (reference value: 2.8 %). It counts as functional. A digest of the protocol:
as §2

Assay [22] has as its system PC-3. The experiment in a line: Cell cycle arrest in human PC3 cells assessed as reduction in S phase population at 1 uM incubated for 48 hrs by propidium iodide staining based flow cytometry. It counts as functional.
Assay [23] deals with PC-3. The experiment in a line: Induction of apoptosis in human PC3 cells assessed as viable cells at 3 uM incubated for 48 hrs by annexin V FITC and propidium iodide staining based flow cytometry (reference value: 95 %). To be noted: PC-3, 48 h, read-out: Activity. It counts as functional. An outline of the steps:
as §2

Assay [24] concerns PC-3. Kind of assay: Induction of apoptosis in human PC3 cells assessed as mitochondrial membrane potential loss incubated for 48 hrs by JC1 staining based fluorescence microscopy. It counts as functional, cell-based. A digest of the protocol: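 PC-3 cells were plated at 5 × 10^5 cells/mL and incubated 48 h with […]. The medium was then replaced with fresh medium containing JC-1 for 20 min. After three PBS washes, red and green fluorescence was imaged, and depolarisation was read as a rise in the green/red ratio.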

In a further assay the test system is HEK-293T. Kind of assay: Cytotoxicity against HEK293T cells assessed as reduction in cell viability incubated for 72 hrs by MTT assay. Particulars: Homo sapiens.
The subject of assay [25] is PC-3. The experiment in a line: Induction of apoptosis in human PC3 cells assessed as late apoptotic cells at 3 uM incubated for 48 hrs by annexin V FITC and propidium iodide staining based flow cytometry (reference value: 1.2 %). It counts as functional. A digest of the protocol:
as §2

A further assay deals with HT-29. Kind of assay: Cytotoxicity against human HT-29 cells assessed as reduction in cell viability incubated for 72 hrs by MTT assay. To be noted: HT-29, 72 h.
In assay [26] the test system is PC-3. The experiment in a line: Cell cycle arrest in human PC3 cells assessed as accumulation in G0/G1 phase at 5 uM incubated for 48 hrs by propidium iodide based flow cytometry (reference value: 51.3 %). It counts as functional.
Assay [27] has as its system U-87 MG. To be noted: Homo sapiens; U-87MG ATCC.
Assay [28] deals with PC-3. The experiment in a line: Induction of apoptosis in human PC3 cells assessed as nuclei fragmentation incubated for 48 hrs by […] staining based fluorescence microscopy. It counts as functional, cell-based. An outline of the steps:
as §3

Assay [29] deals with PC-3. The experiment in a line: Induction of apoptosis in human PC3 cells assessed as necrotic cells at 1 uM incubated for 48 hrs by annexin V FITC and propidium iodide staining based flow cytometry (reference value: 1 %). It counts as functional. A digest of the protocol:
as §2

The test system of assay [30] is Danio rerio. Kind of assay: Antiangiogenic activity in transgenic fli1a:EGFP-tagged zebrafish embryo assessed as reduction in intersegmental vessel sprouting administered from 24 hrs post fertilization and measured after 72 hrs by fluorescence microscopy. It counts as functional, organism-based. A digest of the protocol:
as §1

Assay [31] has as its system PC-3. The experiment in a line: Cytotoxicity against human PC3 cells assessed as reduction in cell viability incubated for 72 hrs by MTT assay. To be noted: PC-3, 72 h.
The test system of assay [32] is U-87 MG. Kind of assay: Cytotoxicity against human U87MG cells assessed as reduction in cell viability incubated for 72 hrs by MTT assay.
Assay [33] has as its system Danio rerio. Kind of assay: Antiangiogenic activity in transgenic fli1a:EGFP-tagged zebrafish embryo assessed as reduction in intersegmental vessel sprouting at 1 uM administered from 24 hrs post fertilization and measured after 72 hrs by fluorescence microscopy relative to control. It counts as functional. Further details: scale not given: the % may be the effect or the level left. An outline of the steps:
as §1

The test system of assay [34] is Danio rerio. Kind of assay: Antiangiogenic activity in transgenic fli1a:EGFP-tagged zebrafish embryo assessed as reduction in intersegmental vessel sprouting at 0.1 to 1 uM administered from 24 hrs post fertilization and measured after 72 hrs by fluorescence microscopy relative to control. It counts as functional. Further details: scale not given: the % may be the effect or the level left. An outline of the steps: as §1

For the molecule `O=C(Nc1nc2ccc(Cl)cc2s1)c1cn(-c2ccccc2)nc1-c1ccc(F)cc1`, the Activity in the assay with Danio rerio [1] was 16%; in the assay on PC-3 [2], 13.8%; with PC-3 [3] it was 16.7%; in the assay with PC-3 [4] it was 65.5%; with PC-3 [5], 2.1%; in the assay with PC-3 [6], “Dose-dependent effect”. Further, the Activity is 2.8% in the assay with PC-3 [8]; 74.8% in the assay with PC-3 [9]; 9.6% in the assay on PC-3 [10]; 47.3% in the assay on Danio rerio [13]; “Dose-dependent effect” in the assay with PC-3 [14]; 3.7% with PC-3 [16]. Also, the Activity entry is “Dose-dependent effect” in the assay on PC-3 [18]; “Dose-dependent effect” in the assay on PC-3 [20]; 10.4% in the assay with PC-3 [21]; “Dose-dependent effect” in the assay on PC-3 [24]; 6.9% with PC-3 [25]; 81.4% in the assay on PC-3 [26]. Also, the Activity result in the assay on PC-3 [28] was “Dose-dependent effect”; in the assay on PC-3 [29], 1.1%; in the assay with Danio rerio [30] it was “Dose-dependent effect”; in the assay on Danio rerio [33], 54.5%. For the same molecule, the inhibition entry in the assay with PC-3 [7], with PC-3 [12] and in the assay with U-87 MG [27] was “Active” in each case. The IC50 in the assay with A549 worked out at 3.87 µM; in the assay with HEK-293T, 45.7 µM; in the assay with HT-29 it was 3.32 µM; with PC-3 [31], 3.17 µM; in the assay with U-87 MG [32], 6.77 µM. Further, the result in the assay on PC-3 [11] and in the assay with PC-3 [22] was Active. Also, the viability at 5 µM in the assay on PC-3 [15] was determined as 70.9%. The inhibition at 5 µM in the assay on PC-3 [17] was 100%. In addition, the viability at 1 µM in the assay on PC-3 [19] amounted to 84.8%. In addition, the viability at 3 µM in the assay with PC-3 [23] was 77.2%.
`CNC(=O)c1ccccc1Sc1ccc2c(/C=C/c3ccccn3)n[nH]c2c1` [AXITINIB]: in the assay with Danio rerio [34], the Activity is 63.1 - 90.4%.

The term inhibition denotes the percentage by which the read-out fell short of the control. The IC50 is the concentration that gives 50% inhibition.

(Values after ChEMBL document CHEMBL4359898, “Pyrazolo-benzothiazole hybrids: Synthesis, anticancer properties and evaluation of antiangiogenic activity using in vitro VEGFR-2 kinase and in vivo transgenic zebrafish model” (Eur J Med Chem, 2019).)
